For data set [1], the species on record is Rattus norvegicus. Nature of the data set: Protective index, ratio of TD50 for albino Sprague-Dawley rat to ED50 for scMet-induced albino Sprague-Dawley rat seizure model. Format: functional. In outline: (§1)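 Protective index is the rat TD50 (minimal motor impairment) divided by the ED50 in the MES or sc pentylenetetrazol test. Male Sprague-Dawley rats were dosed orally in 0.5% methylcellulose, and both values came from probit analysis.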

The species entered for data set [2] is Rattus norvegicus. The data set is described as follows: Protective index, ratio of TD50 for albino Sprague-Dawley rat to ED50 for maximal electroshock-induced albino Sprague-Dawley rat seizure model. The data set is classed as functional. In outline: as §1
(In general: In the maximal electroshock model the usual endpoint is tonic extension of the hind limbs.)

For data set [3], the system named is Rattus norvegicus. Nature of the data set: Anticonvulsant activity in albino Sprague-Dawley rat assessed as protection against scMet-induced seizures at 50 mg/kg, po after 2 hrs. Format: functional. Put shortly:
(§2)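 Male Sprague-Dawley albino rats (100-150 g) were given the compound orally as a suspension in 0.5% methylcellulose. Seizures were induced by subcutaneous pentylenetetrazol, dissolved in 0.9% saline as a 2.82% solution. The read-out was animals protected over animals tested.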

For data set [4], the system named is Mus musculus. Nature of the data set: Anticonvulsant activity in CF1 albino mouse assessed as protection against scMet-induced seizures at 30 mg/kg, ip after 0.5 hrs. The data set is classed as functional, organism-based. On the set-up: dose 30 mg/kg. Put shortly:
(§3)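 Adult male CF no. 1 albino mice (18-25 g) dosed intraperitoneally with compound suspended in 0.5% methylcellulose (0.01 mL/g). Convulsant challenge given subcutaneously as a 0.85% pentylenetetrazol solution in 0.9% saline. Read-out is animals protected over animals tested, with neurotoxicity scored in parallel.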

Data set [5] relates to Rattus norvegicus. The data set is described as follows: Anticonvulsant activity in albino Sprague-Dawley rat assessed as protection against scMet-induced seizures at 50 mg/kg, po after 30 mins. Format: functional. In outline:
as §2

Data set [6] has as its system Mus musculus. Nature of the data set: Anticonvulsant activity in CF1 albino mouse assessed as protection against maximal electroshock-induced seizures at 300 mg/kg, ip after 4 hrs. The data set is classed as functional, organism-based. On the set-up: dose 300 mg/kg. Put shortly: (§4)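 Adult male CF no. 1 albino mice (18-25 g). Test compound suspended in 0.5% methylcellulose and given intraperitoneally at 0.01 mL/g body weight. Maximal electroshock challenge at the stated time. Read-out is the number of animals protected over the number tested; neurotoxicity is scored in parallel.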

The test system of data set [7] is Rattus norvegicus. Nature of the data set: Anticonvulsant activity in albino Sprague-Dawley rat assessed as protection against maximal electroshock-induced seizures at 50 mg/kg, po after 1 hr. Format: functional. In outline:
(§5)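 Adult male Sprague-Dawley albino rats (100-150 g) dosed orally with compound suspended in 0.5% methylcellulose (0.04 mL per 10 g). Maximal electroshock challenge at the stated time. Protection is scored in 25% steps as the fraction of animals protected, with neurotoxicity recorded in parallel.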

The subject of data set [8] is Mus musculus. The data set is described as follows: Neurotoxicity in CF1 albino mouse at 300 mg/kg, ip after 0.5 hrs. Particulars: in vivo. On the set-up: dose 300 mg/kg, route intraperitoneal. The data set is classed as toxicity, organism-based. Put shortly: (§6)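 Male CF no. 1 albino mice (18-25 g) received a single ip dose as a suspension in 0.5% methylcellulose. The read-out was the number of animals showing neurotoxicity (minimal motor impairment) over the number tested.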

The subject of data set [9] is Mus musculus. Nature of the data set: Neurotoxicity in CF1 albino mouse at 100 mg/kg, ip after 4 hrs. The data set is classed as toxicity, organism-based. On the set-up: dose 100 mg/kg, route intraperitoneal. Particulars: in vivo. In outline: as §6
Data set [10] deals with Mus musculus. The data set is described as follows: Anticonvulsant activity in CF1 albino mouse assessed as protection against scMet-induced seizures at 100 mg/kg, ip after 0.5 hrs. On the set-up: dose 100 mg/kg. Format: functional, organism-based. Put shortly:
as §3

For data set [11], the system named is Rattus norvegicus. The data set is described as follows: Anticonvulsant activity in albino Sprague-Dawley rat assessed as protection against scMet-induced seizures at 50 mg/kg, po after 1 hr. Format: functional. Put shortly:
as §2

Data set [12] concerns Rattus norvegicus. The data set is described as follows: Anticonvulsant activity in albino Sprague-Dawley rat assessed as protection against maximal electroshock-induced seizures at 50 mg/kg, po after 15 mins. The data set is classed as functional. In outline:
as §5

For data set [13], the system named is Rattus norvegicus. The data set is described as follows: Anticonvulsant activity in albino Sprague-Dawley rat assessed as protection against maximal electroshock-induced seizures at 50 mg/kg, po after 4 hrs. The data set is classed as functional, organism-based. On the set-up: dose 50 mg/kg. In outline:
as §5

The subject of data set [14] is Mus musculus. Nature of the data set: Anticonvulsant activity in CF1 albino mouse assessed as protection against maximal electroshock-induced seizures at 30 mg/kg, ip after 0.5 hrs. The data set is classed as functional, organism-based. On the set-up: dose 30 mg/kg. In outline:
as §4

Data set [15] deals with Rattus norvegicus. Nature of the data set: Anticonvulsant activity in albino Sprague-Dawley rat assessed as protection against scMet-induced seizures at 50 mg/kg, po after 15 mins. Format: functional. Put shortly: as §2
The subject of data set [16] is Rattus norvegicus. The data set is described as follows: Anticonvulsant activity in albino Sprague-Dawley rat assessed as protection against maximal electroshock-induced seizures at 50 mg/kg, po after 30 mins. The data set is classed as functional. Put shortly: as §5
Data set [17] concerns Mus musculus. Nature of the data set: Neurotoxicity in CF1 albino mouse at 30 mg/kg, ip after 0.5 hrs. Format: toxicity, organism-based. On the set-up: dose 30 mg/kg, route intraperitoneal. Particulars: in vivo. In outline: as §6
In data set [18] the test system is Mus musculus. Nature of the data set: Anticonvulsant activity in CF1 albino mouse assessed as protection against scMet-induced seizures at 300 mg/kg, ip after 0.5 hrs. Format: functional, organism-based. On the set-up: dose 300 mg/kg. In outline:
as §3

In data set [19] the test system is Mus musculus. The data set is described as follows: Anticonvulsant activity in CF1 albino mouse assessed as protection against scMet-induced seizures at 30 mg/kg, ip after 4 hrs. The data set is classed as functional, organism-based. On the set-up: dose 30 mg/kg. Put shortly: as §3
In data set [20] the test system is Mus musculus. Nature of the data set: Anticonvulsant activity in CF1 albino mouse assessed as protection against maximal electroshock-induced seizures at 100 mg/kg, ip after 4 hrs. On the set-up: dose 100 mg/kg. Format: functional, organism-based. Put shortly:
as §4

Data set [21] relates to Rattus norvegicus. Nature of the data set: Neurotoxicity in albino Sprague-Dawley rat at 50 mg/kg, po. The data set is classed as toxicity, organism-based. On the set-up: dose 50 mg/kg, route oral. Particulars: in vivo. In outline:
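Neurotoxicity was scored in male Sprague-Dawley albino rats (100-150 g) dosed orally with a suspension in 0.5% methylcellulose. The read-out was the fraction of animals showing neurotoxicity (minimal motor impairment).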

Data set [22] concerns Mus musculus. The data set is described as follows: Anticonvulsant activity in CF1 albino mouse assessed as protection against maximal electroshock-induced seizures at 100 mg/kg, ip after 0.5 hrs. The data set is classed as functional, organism-based. On the set-up: dose 100 mg/kg. In outline:
as §4

Data set [23] concerns Mus musculus. Nature of the data set: Anticonvulsant activity in CF1 albino mouse assessed as protection against scMet-induced seizures at 100 mg/kg, ip after 4 hrs. Format: functional, organism-based. On the set-up: dose 100 mg/kg. Put shortly: as §3
Data set [24] concerns Rattus norvegicus. The data set is described as follows: Anticonvulsant activity in albino Sprague-Dawley rat assessed as protection against scMet-induced seizures at 50 mg/kg, po after 4 hrs. The data set is classed as functional. In outline:
as §2

Data set [25] relates to Mus musculus. Nature of the data set: Neurotoxicity in CF1 albino mouse at 30 mg/kg, ip after 4 hrs. The data set is classed as toxicity, organism-based. On the set-up: dose 30 mg/kg, route intraperitoneal. As to conditions: in vivo. In outline:
as §6

In data set [26] the test system is Mus musculus. The data set is described as follows: Anticonvulsant activity in CF1 albino mouse assessed as protection against maximal electroshock-induced seizures at 30 mg/kg, ip after 4 hrs. On the set-up: dose 30 mg/kg. Format: functional, organism-based. Put shortly: as §4
For data set [27], the system named is Mus musculus. The data set is described as follows: Anticonvulsant activity in CF1 albino mouse assessed as protection against maximal electroshock-induced seizures at 300 mg/kg, ip after 0.5 hrs. On the set-up: dose 300 mg/kg. Format: functional, organism-based. In outline: as §4
In data set [28] the test system is Mus musculus. The data set is described as follows: Neurotoxicity in CF1 albino mouse at 100 mg/kg, ip after 0.5 hrs. On the set-up: dose 100 mg/kg, route intraperitoneal. The data set is classed as toxicity, organism-based. As to conditions: in vivo. Put shortly:
as §6

Data set [29] deals with Rattus norvegicus. The data set is described as follows: Anticonvulsant activity in albino Sprague-Dawley rat assessed as protection against maximal electroshock-induced seizures at 50 mg/kg, po after 2 hrs. The data set is classed as functional. In outline: as §5
Data set [30] concerns Mus musculus. The data set is described as follows: Anticonvulsant activity in CF1 albino mouse assessed as protection against scMet-induced seizures at 300 mg/kg, ip after 4 hrs. The data set is classed as functional, organism-based. On the set-up: dose 300 mg/kg. In outline:
as §3

In data set [31] the test system is Mus musculus. Nature of the data set: Neurotoxicity in CF1 albino mouse at 300 mg/kg, ip after 4 hrs. Particulars: in vivo. On the set-up: dose 300 mg/kg, route intraperitoneal. The data set is classed as toxicity, organism-based. Put shortly: as §6
Data set [32] relates to Mus musculus. The data set is described as follows: Anticonvulsant activity in CF1 albino mouse assessed as protection against maximal electroshock-induced seizures at 400 mg/kg, ip. The data set is classed as functional, organism-based. On the set-up: dose 400 mg/kg. Put shortly:
as §4

Data set [33] relates to Mus musculus. The data set is described as follows: Anticonvulsant activity in ip dosed CF1 albino mouse assessed as protection against scMet-induced seizures. The data set is classed as functional. In outline:
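Adult male CF no. 1 albino mice (18-25 g) dosed ip with compound suspended in 0.5% methylcellulose (0.01 mL/g body weight). Seizures were induced by subcutaneous pentylenetetrazol, given as a 0.85% solution in 0.9% saline. ED50 was found by varying the dose to give 3-4 points between 0% and 100% protection, then probit analysis with 95% confidence intervals.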

For data set [34], the system named is Mus musculus. The data set is described as follows: Anticonvulsant activity in CF1 albino mouse assessed as protection against maximal electroshock-induced seizures at 60 mg/kg, ip. Format: functional, organism-based. On the set-up: dose 60 mg/kg. Put shortly:
as §4

The test system of data set [35] is Mus musculus. Nature of the data set: Anticonvulsant activity in CF1 albino mouse assessed as protection against maximal electroshock-induced seizures at 150 mg/kg, ip after 0.5 hrs. The data set is classed as functional, organism-based. On the set-up: dose 150 mg/kg. Put shortly:
as §4

The species named for data set [36] is Mus musculus. The data set is described as follows: Protective index, ratio of TD50 for CF1 albino mouse to ED50 for scMet-induced CF1 albino seizure mouse model. The data set is classed as functional. Put shortly: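 Ratio of TD50 to ED50 (MES or scMet) in male CF no. 1 mice (18-25 g) given ip doses in 0.5% methylcellulose. TD50 comes from minimal motor impairment: the dose was varied until four points lay between no impairment and all animals impaired. Both TD50 and ED50 were derived by probit analysis with 95% confidence intervals.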

The values that follow come from ChEMBL document CHEMBL1153988 (J Med Chem, 2009).

Active and inactive are the calls of the source. No cut-off for these calls is given here.

For the compound `CC1(C)C(C(=O)NC(N)=O)C1(C)C` [2,2,3,3-TETRAMETHYLCYCLOPROPANECARBONYLUREA], the values for the PI in the data set filed under Rattus norvegicus [1] and in the data set listed under Rattus norvegicus [2] were 5.9 and 18.5, respectively.

In the case of `CC1(C)C(C)(C)C1(C)C(N)=O`, the Activity in the data set on Rattus norvegicus [3] was 25%; in the data set with Mus musculus [4], “Non-toxic”; in the data set on Mus musculus [6], “Non-toxic”; in the data set on Mus musculus [8], “Toxic”; with Mus musculus [9], “Non-toxic”; in the data set with Mus musculus [10], “Non-toxic”. The Activity in the data set with Rattus norvegicus [11] is 25%; in the data set with Mus musculus [14] it was “Non-toxic”; with Mus musculus [17], “Non-toxic”; with Mus musculus [18], “Toxic”; with Mus musculus [19], “Non-toxic”; in the data set on Mus musculus [20] it was “Non-toxic”. Further, the Activity entry in the data set on Rattus norvegicus [21] was “Not Active”; in the data set with Mus musculus [22], “Non-toxic”; with Mus musculus [23], “Non-toxic”; in the data set on Mus musculus [25] it was “Non-toxic”; in the data set on Mus musculus [26], “Non-toxic”; in the data set on Mus musculus [27] it was “Toxic”. Moreover, the Activity entry with Mus musculus [28], in the data set on Mus musculus [30] and in the data set on Mus musculus [31] was “Non-toxic” each time. Also, the result in the data set with Rattus norvegicus [5], with Rattus norvegicus [7], in the data set with Rattus norvegicus [12], in the data set with Rattus norvegicus [13], in the data set with Rattus norvegicus [15] and with Rattus norvegicus [16] was inactive. Further, the outcome with Rattus norvegicus [24] and in the data set with Rattus norvegicus [29] was inactive.

A word on the ED50: it is the midpoint of the dose-response relation. For `CCCC(F)(CCC)C(N)=O`, in the data set with Mus musculus [32], the result was Active. In the data set with Mus musculus [33], the ED50 amounted to 23 mg/kg. The outcome with Mus musculus [34] and with Mus musculus [35] was inactive. For the same compound, the PI in the data set filed under Mus musculus [36] turned out to be 3.8.
